Experimental findings from ChEMBL document CHEMBL4732104, “Discovery of bardoxolone derivatives as novel orally active necroptosis inhibitors” (Eur J Med Chem, 2021) are described below.

Assay [1] deals with HT-29. The assay can be described thus: Protection against TNFalpha/SM-164 (TS)-induced apoptosis in human HT-29 cells assessed as increase in cell viability at 0.5 to 10 uM measured after 20 hrs by celltiter-glo luminescent cell viability assay. Format: functional, cell-based. As to conditions: dose 0.5-10 µM. The gist of the method:
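HT-29 cells exposed to agent across concentrations, then TNF-α and Smac mimetic (TS) for 20 h. CellTiter-Glo viability, mean ± S.D. of three independent experiments.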
A general note: Cellular ATP, detected with luciferase, serves as a proxy for viable cell number.

Assay [2] addresses T1, Heat shock protein HSP90 (Homo sapiens) (UniProt P07900+P08238). The assay can be described thus: Inhibition of HSP90 in TNFalpha/SM-164/Z-VAD-fmk (TSZ)-induced human HT-29 cells assessed as reduction in MLKL expression at 10 uM preincubated for 30 mins followed by TSZ stimulation and measured after 2 to 6 hrs by Western blot analysis. Format: cell-based. As to conditions: time 2-6.5 hrs. The method in brief: (§1)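 HT-29 cells pretreated 30 min with agent (10 μM), then TSZ for the indicated times. Lysed in RIPA with protease and phosphatase inhibitors, BCA quantified. 30 μg protein run on SDS-PAGE and blotted to PVDF. Blocked in 5% BSA, primary antibodies 1:1000 overnight at 4 °C, secondary 1:8000 for 1 h at room temperature.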
A general note: A western blot detects proteins with antibodies after separation by electrophoresis.

In assay [3] the test system is HT-29. The assay can be described thus: Protection against TNFalpha/cycloheximide (TC)-induced apoptosis in human HT-29 cells assessed as increase in cell viability at 0.25 to 5 uM measured after 24 hrs by celltiter-glo luminescent cell viability assay. Format: functional, cell-based. As to conditions: dose 0.25-5 µM. The method in brief:
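HT-29 cells treated with agent across concentrations, then TNF-α and cycloheximide (TC) for 24 h. CellTiter-Glo luminescent viability, mean ± S.D. from three independent experiments.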

Assay [4] has as its system HT-29. In words: Anti-necroptotic activity in human HT-29 cells assessed as inhibition of TNFalpha/cycloheximide/Z-VAD-fmk (TCZ)-induced necroptosis by measuring increase in cell viability measured after 16 hrs by celltiter-glo luminescent cell viability assay. Format: functional, cell-based.
The next assay deals with Mus musculus. In words: Protection against TNFalpha-induced C57BL/6J mouse model of systemic inflammatory response syndrome assessed as survival at 20 mg/kg, ig administered via gavage 2 hrs prior to TNFalpha stimulation and measured after 10 to 60 mins relative to control. The settings on record: po, time 2-3 hrs. Format: functional. The method in brief: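 Female C57BL/6 J mice, 6–8 weeks, fasted overnight, n=11 per group. Compound suspended in 0.5% CMC-Na, by oral gavage 2 h before mTNF-α 250 µg/kg i.v.; z-VAD-fmk 200 µg i.p. 15 min before and 75 µg 1 h after TNF. Survival and body temperature monitored.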

In assay [5] the target is T1, Heat shock protein HSP90 (Homo sapiens). In words: Inhibition of HSP90 in TNFalpha/SM-164/Z-VAD-fmk (TSZ)-induced human HT-29 cells assessed as reduction in RIPK3 expression at 10 uM preincubated for 30 mins followed by TSZ stimulation and measured after 2 to 6 hrs by Western blot analysis. Format: cell-based. The settings on record: time 2-6.5 hrs. The gist of the method: as §1

Activity calls are given as the source filed them. The rule behind the calls is not given here.

Turning to `CC1(C)CC[C@]2(C(=O)n3cnc(-c4cccnc4)c3)CC[C@]3(C)[C@H](C(=O)C=C4[C@@]5(C)C=C(C#N)C(=O)C(C)(C)[C@@H]5CC[C@]43C)[C@@H]2C1`, the outcome in the assay on HT-29 [1] and with HT-29 [3] was Active. In addition, the inhibition result in assay [2] and in assay [5] was “Active” each time. Also, in the assay with HT-29 [4], the inhibition result is “Dose-dependent effect”. Besides, in the assay on Mus musculus, the survival at 20 mg/kg stood at 100%.
